Compound activity (PubChem)
mABHD4 FP – inhibitors of mouse ABHD4; Q8VD66; purified mABHD4, FP-Rh probe fluorescence polarization; inhibition, % at 8.92 µM; actives 0.54% (n = 370,000);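 active = inhibition exceeding the mean over every tested compound plus 3 SD, cut at about 30% in these data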
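Assay system: wild-type mouse ABHD4 protein; compound: single nominal dose of 8.92 µM, 0.89% DMSO final; schedule: 45 min + 60 min at 25 °C; measured by: FP readout, ex 525 nm / em 598 nm; evaluation: % inhibition of FP-Rh probe binding versus controls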
SIAE inh – blocks human sialic acid acetylesterase | SIAE FP-Rh probe binding, fluorescence polarization | inhibition, % at 9.66 µM | actives 0.69% (n = 370,000) | AID 1053197;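 active = inhibition above a cutoff: mean of compounds within the control limits plus 3 SD of those, cut at about 17% in these data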
TCR CD3 inh – inhibitors of human TCR-CD3 interaction; TAMRA-labeled TCR probe fluorescence, biochemical; AID 651800; inhibition, % at 9.4 µM; actives 0.37% (n = 360,000);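 note: recombinant mutant TCR 2C K166C tagged with TAMRA read by polarization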
DAGLB inh – diacylglycerol lipase beta (human) inhibition. Q8NCG7. HEK293T DAGLB membrane lysate, EnzChek fluorogenic substrate. inhibition, % at 5.17 µM. actives 0.059% (n = 340,000); in the data active = inhibition above about 34%
Target sequence (Q8NCG7 whole entry, looked up): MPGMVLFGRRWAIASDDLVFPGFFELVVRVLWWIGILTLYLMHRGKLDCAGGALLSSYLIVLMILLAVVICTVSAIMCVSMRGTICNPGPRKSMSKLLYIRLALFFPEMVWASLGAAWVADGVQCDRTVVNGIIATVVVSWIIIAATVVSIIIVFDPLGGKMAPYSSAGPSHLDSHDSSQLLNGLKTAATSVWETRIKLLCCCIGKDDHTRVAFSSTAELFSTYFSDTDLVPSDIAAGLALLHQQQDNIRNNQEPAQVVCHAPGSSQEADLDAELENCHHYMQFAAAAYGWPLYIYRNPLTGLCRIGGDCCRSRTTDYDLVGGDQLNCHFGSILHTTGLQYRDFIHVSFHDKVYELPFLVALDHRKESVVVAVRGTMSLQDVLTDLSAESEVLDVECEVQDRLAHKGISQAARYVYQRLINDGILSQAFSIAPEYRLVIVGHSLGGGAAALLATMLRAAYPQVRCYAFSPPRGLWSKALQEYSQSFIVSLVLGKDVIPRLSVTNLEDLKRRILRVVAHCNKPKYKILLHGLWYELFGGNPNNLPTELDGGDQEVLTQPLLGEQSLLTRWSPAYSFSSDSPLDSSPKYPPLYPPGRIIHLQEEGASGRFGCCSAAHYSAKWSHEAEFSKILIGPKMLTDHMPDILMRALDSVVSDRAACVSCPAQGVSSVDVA
HTRA1 inh – inhibitors of human serine peptidase HTRA1; Q92743; inhibition, % at 5.96 µM; actives 0.5% (n = 340,000); AID 504803; recombinant HTRA1, FP-rhodamine activity-based probe, fluorescence polarization; in the data active = inhibition above about 36%
HTRA1 inh conf – confirmation of human HTRA1 inhibitors; shares compounds with HTRA1 inh; recombinant HTRA1, FP-rhodamine activity-based probe, fluorescence polarization; inhibition, % at 5.96 µM; actives 66% (n = 1,600);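 active = mean inhibition over three repeats above a set limit taken from the earlier primary screen, cut at about 37% in these data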;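 note: inhibitors block probe binding so polarization drops and inhibition rises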
BSA probe FL – counter-screen for TCR-CD3 interaction inhibitors: BSA probe; shares compounds with TCR CD3 inh; TAMRA-labeled BSA probe fluorescence counterscreen; inhibition, % at 9.4 µM; actives 10% (n = 1,200); in the data active = inhibition above about 23%
TCR-CD3 inh conf – TCR-CD3 interaction inhibition, confirmation | inhibition, % at 9.4 µM | shares compounds with TCR CD3 inh | TAMRA-labeled TCR probe fluorescence binding assay | actives 48% (n = 1,200)
mABHD4 conf – confirmation of mouse ABHD4 inhibitors; inhibition, % at 8.92 µM; AID 720658; shares compounds with mABHD4 FP; purified mABHD4, FP-Rh probe fluorescence polarization; actives 55% (n = 1,800);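 active = mean inhibition across replicates above the hit cutoff set in the primary screen, cut at about 30% in these data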
SIAE confirm – human SIAE inhibition, confirmation. actives 13% (n = 2,300). SIAE FP-Rh activity-based probe, fluorescence polarization. inhibition, % at 9.66 µM. shares compounds with SIAE inh;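 active = mean inhibition of the replicates above the hit cutoff set in the primary screen, cut at about 17% in these data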;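 note: inhibitors lower polarization as more probe stays unbound to SIAE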
Hits are given with their value; 0 = inactive; - = no result shown. Hits are enriched below; roughly 1.6% of the tested compounds scored in any of these assays. Cut-off read from the data, not from the text of the source, unless noted: active = inhibition above about 19%; inactive = the rest.

SMILES	mABHD4 FP	SIAE inh	TCR CD3 inh	DAGLB inh	HTRA1 inh	BSA probe FL	TCR-CD3 inh conf	others
CCOC(=O)[C@]12CCCCC/C=C\1N(CCc1ccc(Cl)cc1)C(=O)[C@H]2CC(=O)NCc1cccc2ccccc12	0	0	-	-	-	-	-
O=C(O)CSc1cc(NS(=O)(=O)c2ccc(Br)cc2)c2ccccc2c1O	49	0	0	0	46	-	-	HTRA1 inh conf=0;mABHD4 conf=49
Oc1cccc(/C=N/N=C/c2cccc(O)c2O)c1O	36	0	0	0	36	-	-	HTRA1 inh conf=45;mABHD4 conf=0
CCCCNC(=O)c1ccc2nc(-c3ccco3)c(-c3ccco3)nc2c1	60	27	23	0	53	0	0	HTRA1 inh conf=39;mABHD4 conf=52;SIAE confirm=0
O=c1cc(-c2ccccc2)oc2cc(O)c(O)c(O)c12	52	0	38	0	80	0	24	HTRA1 inh conf=85;mABHD4 conf=37
C[C@H]1C2CC(OC(=O)Nc3cccc(C(F)(F)F)c3)C(C2)[C@H]2CCCCN21 (stereo partly drawn)	0	0	-	-	-	-	-
CC(=O)NC1CCCCN(C)C1=O (stereo not drawn)	0	0	0	-	-	-	-
Nn1c(SCC(=O)N2CCOCC2)nnc1-c1cc(-c2ccc(F)cc2)n[nH]1	0	0	-	-	-	-	-
CCCCCCOC(=O)C[N+](C)(C)CCOC1CC2CCC1(C)C2(C)C (stereo not drawn)	0	0	0	0	0	-	-
CCN(C(=O)CN1c2ccccc2CC1C)c1c(N)n(Cc2ccccc2)c(=O)[nH]c1=O (stereo not drawn)	0	0	0	0	0	-	-
COc1cc(Sc2ccc(C)cc2)c(OC)cc1N	34	0	0	0	46	-	-	HTRA1 inh conf=44;mABHD4 conf=41
O=C(CC(c1ccccc1)c1ccccc1)Nc1ccc(O)cc1	0	0	0	0	0	-	-
O=c1c(O)c(-c2cc(O)c(O)c(O)c2)oc2cc(O)cc(O)c12	42	56	29	0	0	0	45	mABHD4 conf=48
CCOc1ccc(OCCC(=O)Nc2ccc(N3CCOCC3)cc2N2CCOCC2)cc1	0	0	0	0	0	-	-
O=C(CSc1nnc2ccccn12)NNC(=O)c1cccc([N+](=O)[O-])c1	0	0	80	0	0	0	0
CCCn1nc([N+](=O)[O-])c(C(C#N)c2nc3ccccc3s2)c(Cl)c1=O (stereo not drawn)	78	0	0	67	76	-	-	HTRA1 inh conf=72;mABHD4 conf=98
COc1ccc(N2CCN(C(=O)c3ccccc3N(C)S(=O)(=O)c3ccc(C)cc3)CC2)cc1	0	0	0	0	0	-	-
COc1ccc(N2C3=C(CC4=C2CCCC4=O)C(=O)CCC3)cc1	59	0	0	0	76	-	-	HTRA1 inh conf=68;mABHD4 conf=0
O=C(CNC(=O)c1cccc(Br)c1)N/N=C/c1cc(Br)cc(Br)c1O	0	0	48	0	0	0	36
Cc1cc(/C=N/Nc2ccc([N+](=O)[O-])cn2)c(C)n1-c1ccc(C(=O)O)cc1	41	0	0	0	41	-	-	HTRA1 inh conf=0;mABHD4 conf=59
C/C(CC(=O)Nc1ccccn1)=N\NC(=O)c1ccccc1O	0	0	45	0	56	23	37	HTRA1 inh conf=0
COc1ccc(C(=O)NCc2ccc3c(c2)cc(C)n3C)cc1	0	0	0	0	0	-	-
COc1ccc2nc(C)cc(SCC(=O)N/N=C/c3ccc(O)c(O)c3)c2c1	0	0	40	0	38	0	71	HTRA1 inh conf=59
Cc1c(C(=O)N2CCCCC2)c(S(=O)(=O)N(C)Cc2ccco2)c(C)n1C	0	0	0	0	0	-	-
Cc1ccc(/C=C2\SC(=S)N(CCC(=O)NNC(=O)c3ccccc3O)C2=O)cc1	0	0	29	0	38	0	33	HTRA1 inh conf=59
SMILES	mABHD4 FP	SIAE inh	TCR CD3 inh	DAGLB inh	HTRA1 inh	BSA probe FL	TCR-CD3 inh conf	others
CCOC(=O)[C@H](CCc1ccccc1)N[C@@H](C)C(=O)N1Cc2cc(OC)c(OC)cc2C[C@H]1C(=O)O	0	0	-	-	-	-	-
Clc1ccc(-c2nnc3n2N=C(c2ccc(-c4ccccc4)cc2)CS3)c(Cl)c1	0	0	-	-	-	-	-
Cc1ccc(C(=O)NCCCC(=O)O)o1	0	0	41	0	0	0	0
CC(=O)Nc1ccc(S(=O)(=O)Nc2cccc(-n3cnnn3)c2)cc1	0	0	0	0	0	-	-
Cc1ccccc1N1CCN(C2=Nc3ccccc3Sc3ccccc32)CC1	0	0	-	-	-	-	-
O=C(Nc1ccc(F)c(Cl)c1)C1Cc2c(-c3ccc4c(c3)OCO4)ccnc2O1 (stereo not drawn)	0	0	29	-	-	0	0
C[C@H]1CN([C@@H](C)CO)C(=O)c2cccc(NC(=O)Nc3ccc(C(F)(F)F)cc3)c2O[C@@H]1CN(C)Cc1ccc(Cl)c(Cl)c1	0	0	0	0	0	-	-
Cc1ccccc1NC(=S)N/N=C/c1ccc(O)cc1O	34	0	20	0	0	0	0	mABHD4 conf=0
CCCC/C=C1/[C@@H](CC)N(Cc2ccc(OC)cc2OC)C2=N[C@@H](c3ccccc3)CC(=O)N21	0	0	-	-	-	-	-
Oc1ccc(CN2CCN(c3ccccc3)CC2)c2cccnc12	-	-	-	0	0	-	-
C#CCNC(=O)C[C@H]1C[C@@]2(C(=O)OC)C(=C[C@H](C3CCCC3)O[C@@H]2C)N(CCc2ccc(OC)c(OC)c2)C1=O	0	0	-	-	-	-	-
O=C(Nc1ccc(Cl)c(Cl)c1)c1cccc(S(=O)(=O)NCc2cccnc2)c1	0	0	33	0	0	0	0
Cc1cc(C)nc(Nc2ccc(N3CCOCC3)cc2)n1	0	0	0	0	0	-	-
CC1(C)CC(=O)N(CC(=O)N2CCN(c3cccc(C(F)(F)F)c3)CC2)c2ccccc2S1(=O)=O	0	0	-	-	-	-	-
O=C(Nc1ccc2c(c1)Cc1ccccc1-2)NC1CCCCN(Cc2cccc(Cl)c2)C1=O (stereo not drawn)	0	0	-	-	-	-	-
Cc1cc(N2CCNC[C@@H]2C)ccc1N1CCN(Cc2ccccc2)[C@H](C)C1	0	0	0	-	-	-	-
COc1ccc(/C=N/Nc2nc(C)cc(-c3ccccc3)n2)cc1OC	0	0	0	0	0	-	-
Cc1nc(Cl)c2c(n1)NC1=C(O2)C(=O)CCC1	0	0	37	0	0	29	30
NS(=O)(=O)c1ccc(N=Nc2c[nH]c(=O)c(O)c2)cc1	0	0	26	0	0	0	36
